This note sets out measurements from article PMC7392372 (Bioorganic & medicinal chemistry letters, 2018).

The target of data set [1] is BRD4 (BD1,2) (Homo sapiens, UniProt O60885). Description: BROMOScan competitive binding affinity, BRD4. To be noted: for fold decrease of potency in binding affinity (Kd): relative to 17; for fold improvement in Kd values: relative to smaller 2-substitutions (13, 14).
Data set [2] in a line: Pharmacokinetics in CD-1 mice. The format is in vivo. To be noted: po 10 mg/kg, n=3. The gist of the method:
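CD-1 mice received a single 10 mg/kg oral dose, n = 3. AUC0−∞ (h·ng/mL) was reported together with t1/2, Cmax, Vss, CLp and F%. For oral bioavailability, an intravenous arm dosed at 2 mg/kg was also run.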

As to `Cc1noc(C)c1-c1ccc2c(NCc3cccc(Cl)c3)nc(N3CCN(CCN(C)C)CC3)nc2c1` [compound 40], in data set [1], the “fold decrease of potency in binding affinity (Kd)” value is recorded as ~ 12 fold.
On the same count and under the same terms, in the case of `Cc1noc(C)c1-c1ccc2nc(N3CCN(CCN(C)C)CC3)nc(NCc3ccc(Cl)cc3)c2c1` [compound 51] it was ~ 9 fold.
Regarding `Cc1noc(C)c1-c1ccc2nc(N3CCN(C)CC3)nc(NCc3cccc(Cl)c3)c2c1` [compound 16], in data set [1], the “fold improvement in Kd values” is reported as ~ 20 fold.
Still for that read-out and setting: in the case of `Cc1noc(C)c1-c1ccc2nc(N(C)CCN(C)C)nc(NCc3cccc(Cl)c3)c2c1` [compound 15] it was ~ 20 fold.
Take `Cc1noc(C)c1-c1ccc2nc(N3CCN(CCN(C)C)CC3)nc(N(C)Cc3cccc(Cl)c3)c2c1` [compound 57]: the “fold decrease of potency in binding affinity (Kd)” value in data set [1] is given as 2–3 fold.
For `CN(C)CCN1CCN(c2nc(NCc3cccc(Cl)c3)c3cc(-c4ccc(=O)n(C)c4)ccc3n2)CC1` [compound 48], the “AUC0−∞” value in data set [2] is reported as “no exposure”.
